This is a sample that favours compounds with a hit; in the whole collection about 3.5% have one here.
MrgX1 agonist – agonists of human MrgX1 receptor, primary screen, HEK293 cells, Fluo-4 calcium flux; 310,000 compounds, 0.44% hits; B-score at 10 µM; Fluo-4 calcium fluorescence, agonist mode; hits give high values;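 active = calcium response B-score plate-corrected fluorescence ratio at least 3 library SD, with starting fluorescence B-score inside 5 SD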
Target sequence (Q96LB2 whole entry, looked up): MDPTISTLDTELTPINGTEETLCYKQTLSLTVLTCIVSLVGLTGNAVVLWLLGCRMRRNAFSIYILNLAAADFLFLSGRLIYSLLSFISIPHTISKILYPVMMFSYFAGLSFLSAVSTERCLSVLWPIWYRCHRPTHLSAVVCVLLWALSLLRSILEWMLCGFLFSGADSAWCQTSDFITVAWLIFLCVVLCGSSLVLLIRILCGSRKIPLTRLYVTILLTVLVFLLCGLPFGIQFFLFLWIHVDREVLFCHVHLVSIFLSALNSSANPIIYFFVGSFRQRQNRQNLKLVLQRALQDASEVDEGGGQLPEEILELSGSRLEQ
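Assay system: MrgX1-expressing HEK293 cells / Amount: fifteen thousand cells per well / Doses: test compound in the initial addition of three / Timing: cells plated overnight, dye loaded 0.5 h 37 °C, 0.5 h room temperature / Technique: kinetic calcium dye fluorescence, Fluo-4 NW / Control set: positive and negative controls per plate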
RGS4 inh – RGS4 inhibitors, primary screen, cell-based, HEK293 M3R inducible RGS4, calcium flux; Regulator of G-protein signaling 4 (Homo sapiens), P49798; Fluo-4 calcium flux; hits give high values; triggered by carbachol at its EC20; B-score at 10 µM; 310,000 compounds, 0.45% hits; AID 463165, 2010;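 active = B-score, a plate-corrected calcium signal, over three deviations above library mean, with baseline fluorescence within five deviations of library mean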;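 also: RGS4 expression induced by doxycycline in cells with stable M3 receptor; B-score is computed from the integrated fluorescence ratio over baseline after carbachol; higher B-score means a larger calcium signal and so more RGS4 inhibition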
Target sequence (P49798 whole entry, looked up): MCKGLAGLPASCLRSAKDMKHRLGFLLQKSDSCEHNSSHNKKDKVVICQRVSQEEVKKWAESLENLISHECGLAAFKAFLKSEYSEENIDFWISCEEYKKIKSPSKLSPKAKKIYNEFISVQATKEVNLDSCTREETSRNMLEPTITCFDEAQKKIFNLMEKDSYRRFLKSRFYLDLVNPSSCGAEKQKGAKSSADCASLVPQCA
MrgX1 allo act – positive allosteric modulators of MrgX1, primary screen, HEK293 cells, Fluo-4 calcium flux. Mas-related G-protein coupled receptor member X1 (Homo sapiens), Q96LB2. FDSS; hits give high values. B-score at 10 µM. 310,000 compounds, 0.63% hits. AID 588675, 2011;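 active = plate-corrected calcium response at least 3 library SD above typical, normal starting fluorescence, not activating the receptor alone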;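 also: compound read alongside a low EC10 to EC30 dose of BAM8-22 agonist; peak minus trough fluorescence over baseline measured at the second addition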
MrgX1 antag – antagonists of human MrgX1 receptor, primary screen, HEK293 cells, Fluo-4 calcium flux; BAM8-22 antagonism; hits give low values; 310,000 compounds, 1.3% hits; Mas-related G-protein coupled receptor member X1 (Homo sapiens), Q96LB2; AID 588676, 2011; B-score at 10 µM;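 active = calcium-response B-score plate-corrected more than 3 library SD below zero, starting fluorescence within 5 deviations, no agonist response on first addition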;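 also: peak minus trough fluorescence over baseline after final BAM8-22 challenge near maximal dose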
RGS4 act – RGS4 potentiators or activators, primary screen, cell-based, HEK293 M3R inducible RGS4, calcium flux; carbachol calcium flux Fluo4; hits give low values; B-score at 10 µM; 310,000 compounds, 0.92% hits; AID 463111, 2010;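 active = B-score of the integrated calcium signal more than 4 SD below the library mean, with starting fluorescence not abnormally high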;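 also: negative B-score means reduced calcium response which marks RGS4 activation or potentiation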
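Reagent: ECmax carbachol challenge; Test system: M3R-expressing HEK293 line, RGS4 induced by doxycycline; Schedule: overnight RGS4 induction, 30 min dye load 37 °C, 20 min compound RT; Detection: calcium dye Fluo4 fluorescence; Read-out: Agonist-evoked peak-minus-minimum fluorescence over baseline, integrated ratio, B score.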
MrgX1 ag reconf – MrgX1 receptor agonists, duplicate retest, confirmation, HEK293 cells, Fluo-4 calcium flux | 600 compounds, 78% hits | AID 602412, 2012 | activation, % at 10 µM | shares compounds with MrgX1 agonist | Fluo-4 calcium fluorescence, FDSS;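 active = calcium signal rise, corrected for plate position, at least 3 library SD high, with starting brightness within 5 such deviations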
HEK293 Ca flux – nonspecific calcium signal in parental HEK293, confirmation, counter-screen for MrgX1 antagonist project, parental HEK293 cells, Fluo-4 calcium flux. shares compounds with MrgX1 antag. Fluo-4 calcium fluorescence, FDSS. fluorescence ratio F(max-min)/F0 at 10 µM. 4,000 compounds, 2% hits;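 active = duplicate-averaged calcium fluorescence ratio at least three times the standard deviation of buffer wells, a nonspecific response in parental cells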
HEK293 Ca counter – calcium response in parental HEK293 cells, primary screen, counter-screen for MrgX1 allosteric activator project, cell-based, Fluo-4 calcium flux, duplicate; 4,000 compounds, 0.4% hits; shares compounds with MrgX1 antag; AID 624114, 2012; Fluo-4 fluorescence ratio; hits give high values; fluorescence ratio F(max-min)/F0 at 10 µM;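 active = calcium fluorescence ratio, averaged over duplicates, at least 3 SD of the buffer-well ratio, meaning a nonspecific response in receptor-free cells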;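 also: untransfected parental HEK293 lacking MrgX1 used as counterscreen for MrgX1 allosteric activators; fluorescence change taken during the second addition on a kinetic imager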
HEK293 Ca cntr2 – calcium response in parental HEK293 cells, primary screen, counter-screen for MrgX1 agonist project, cell-based, Fluo-4 calcium flux, duplicate, agonist mode | fluorescence ratio F(max-min)/F0 at 10 µM | AID 624115, 2012 | Fluo-4 calcium fluorescence (FDSS); hits give high values | 4,000 compounds, 8.7% hits | shares compounds with MrgX1 antag;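 active = calcium fluorescence ratio at least three times the spread of buffer wells, meaning a non-specific response in parental cells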
Active calls of the source: *; i = inactive; x = no result given.

SMILES	MrgX1 agonist	RGS4 inh	MrgX1 allo act	MrgX1 antag	RGS4 act	MrgX1 ag reconf	HEK293 Ca flux	HEK293 Ca counter	HEK293 Ca cntr2
CCN(CC)CCOc1ccc2c(c1)C(=NO)c1cc(OCCN(CC)CC)ccc1-2	i	i	i	i	i	x	x	x	x
CC1(c2ccccc2)CC(C)(C)N2C(=O)C(=O)c3cccc1c32 (stereo not drawn)	28.8*	i	i	i	i	i	i	i	i
CCC(C(=O)NCc1ccco1)n1nc(C)c2c(C)n(-c3ccccc3)nc2c1=O (stereo not drawn)	i	i	i	i	i	x	x	x	x
C=CCN=C1S/C(=C/c2cccc([N+](=O)[O-])c2)C(=O)N1CC=C	i	i	i	i	i	x	x	x	x
O=C(OCCOc1ccccc1)c1n[nH]c2ccccc12	i	i	i	i	i	x	x	x	x
C=C(C)CC(c1ccccc1)N(C(C)=O)c1ccco1 (stereo not drawn)	i	i	i	i	i	x	x	x	x
c1csc(C2C3=C(Nc4ncnn42)c2ccccc2OC3)c1 (stereo not drawn)	31.3*	i	i	i	i	121.6%*	i	i	i
COc1ccc(CCN2CCCn3c2nc2c3c(=O)n(Cc3ccccc3F)c(=O)n2C)cc1OC	i	i	i	i	i	x	x	x	x
Cc1ccc(NC(=O)C(=O)NCC2CCCN2S(=O)(=O)c2cccs2)cc1 (stereo not drawn)	i	i	i	i	i	x	x	x	x
CCSc1nnc(-c2cc(Br)ccc2N=Cc2c(C)[nH]n(-c3ccccc3)c2=O)c(=O)[nH]1	71.3*	i	i	i	i	108.6%*	i	i	61*
O=c1c2cc(Cl)ccc2nc(-c2ccc(Cl)c(Cl)c2)n1O	151*	i	i	i	-7.68*	718.9%*	i	i	122*
O=c1c2cc(Br)ccc2nc(-c2ccc(Cl)cc2)n1O	143*	i	i	i	i	661.4%*	i	i	129*
CN1C(=O)CC(NNC(=O)c2ccccc2)C1=O (stereo not drawn)	i	i	i	i	i	x	x	x	x
O=C(N/N=C/c1c[nH]c2ccccc12)C1CC1(c1ccccc1)c1ccccc1 (stereo not drawn)	i	i	i	i	i	x	x	x	x
Cc1ccc(N/C(N)=N/c2nc(C)cc(C)n2)cc1	124*	i	i	i	i	431.7%*	i	i	97.2*
CC(C)c1ccc(S(=O)(=O)/N=C2\C=C(NS(=O)(=O)c3ccccc3)C(=O)c3ccccc32)cc1	29.7*	i	i	i	-11.1*	i	i	i	i
CN1CCc2c(sc3c2C(=O)NC(c2ccc(-c4ccc(Cl)cc4)o2)N3)C1 (stereo not drawn)	31.2*	i	i	i	i	i	i	i	i
Cn1cnc([N+](=O)[O-])c1N=C(N)N	i	i	i	i	i	x	x	x	x
Cc1ccc(-n2nc3c(=O)n(CCCC(=O)NCc4ccco4)nc(C)c3c2C)cc1	i	i	i	i	i	x	x	x	x
O=C(COC(=O)C1CCN(c2ccc(C(F)(F)F)cn2)CC1)NCCc1ccccc1	i	i	i	i	i	x	x	x	x

Source: PubChem BioAssay
